Experimental data reported in ChEMBL document CHEMBL4118256, “Second Generation of Mannich Base-Type Derivatives with in Vivo Activity against Trypanosoma cruzi” (J Med Chem, 2018).
The source made the active and inactive calls. The calls are words filed in the database; no cut-off is given here.

Tested on: Trypanosoma cruzi
Assay: Trypanocidal activity against Trypanosoma cruzi MHOM/Pe/2011/Arequipa DTU 5 amastigotes infected in African green monkey Vero cells assessed as infected cells at 50 uM after 72 hrs by Giemsa-staining based microscopic assay relative to control
Type: functional
Conditions: not given
In short: (§1)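 Infected Vero cell cultures were exposed for 72 h to a range of concentrations. Infected cells were counted microscopically on Giemsa-stained preparations and expressed relative to infected untreated controls. Values are means of three separate determinations; IC50 was derived by curve fitting.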

Compound | Activity
COc1ccc(C(=O)CCN2CCN(c3ccc(F)cc3)CC2)cc1 | 7%
COc1ccc(C(=O)CCN2CCN(c3ccc(Cl)cc3)CC2)cc1 | 15%

Tested on: Trypanosoma cruzi
Assay: Antitrypanosomal activity against Trypanosoma cruzi MHOM/Pe/2011/Arequipa DTU 5 trypamastigotes infected in Balb/c mouse assessed as reduction in splenomegaly at 100 mg/kg, po once daily for 5 consecutive days starting from day 10 post infection measured on day 127 post infection relative to control
Type: functional
Conditions: not given

Compound | Activity
COc1ccc(C(=O)CCN2CCN(c3ccc(F)cc3)CC2)cc1 | Active
COc1ccc(C(=O)CCN2CCN(c3ccc(Cl)cc3)CC2)cc1 | 52%

Tested on: Trypanosoma cruzi
Assay: Trypanocidal activity against Trypanosoma cruzi IRHOD/CO/2008/SN3 DTU 1 epimastigotes after 48 hrs by resazurin dye based assay
Type: functional, organism-based
Conditions: IRHOD/CO/2008/SN3 DTU 1, 48 h
In short: (§2)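 Exponential-phase epimastigotes were seeded at 5×10^5 mL^-1 with compounds at 100–0.2 µM (DMSO 0.01% v/v) at 28 °C. After 48 h, resazurin was added for another 24 h. SDS was then added and absorbance read at 570 and 600 nm.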

Compound | IC50
COc1ccc(C(=O)CCN2CCN(c3ccc(F)cc3)CC2)cc1 | 2 µM
COc1ccc(C(=O)CCN2CCN(c3ccc(Cl)cc3)CC2)cc1 | 6.3 µM

Tested on: Trypanosoma cruzi
Assay: Antitrypanosomal activity against Trypanosoma cruzi MHOM/Pe/2011/Arequipa DTU 5 trypamastigotes infected in Balb/c mouse assessed as reduction in splenomegaly at 100 mg/kg, po once daily for 5 consecutive days starting from day 75 post infection measured on day 127 post infection relative to control
Type: functional
Conditions: not given

Compound | Activity
COc1ccc(C(=O)CCN2CCN(c3ccc(F)cc3)CC2)cc1 | Active
COc1ccc(C(=O)CCN2CCN(c3ccc(Cl)cc3)CC2)cc1 | 68%

Tested on: Trypanosoma cruzi
Assay: Trypanocidal activity against Trypanosoma cruzi IRHOD/CO/2008/SN3 DTU 1 amastigotes infected in African green monkey Vero cells after 72 hrs by Giemsa-staining based microscopic assay
Type: functional, organism-based
Conditions: IRHOD/CO/2008/SN3 DTU 1, Vero
In short: (§3)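 Vero cells were seeded at 1×10^4/well on coverslips. After 24 h they were infected with culture-derived trypomastigotes (MOI 1:10, 24 h), then washed. Compounds were added at 100–0.2 µM (DMSO 0.01% v/v) for 72 h at 37 °C, 5% CO2. Slides were methanol-fixed and Giemsa-stained; amastigotes and infected cells were counted over 500 host cells. IC50 was derived by curve fitting; triplicate wells, four separate determinations.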

Compound | IC50
COc1ccc(C(=O)CCN2CCN(c3ccc(F)cc3)CC2)cc1 | 3.1 µM
COc1ccc(C(=O)CCN2CCN(c3ccc(Cl)cc3)CC2)cc1 | 5.8 µM

Tested on: Mus musculus
Assay: (§4) Cardiotoxicity in Balb/c mouse infected with Trypanosoma cruzi MHOM/Pe/2011/Arequipa DTU 5 trypamastigotes assessed as change in serum LDH level at 100 mg/kg, po once daily for 5 consecutive days starting from day 10 post infection measured on day 127 post infection by biochemical analysis relative to control
Type: toxicity, organism-based
Conditions: in vivo

Compound | Activity
COc1ccc(C(=O)CCN2CCN(c3ccc(F)cc3)CC2)cc1 | < 10%
COc1ccc(C(=O)CCN2CCN(c3ccc(Cl)cc3)CC2)cc1 | < 10%

Tested on: Mus musculus
Assay: as §4, with “Hepatotoxicity” for “Cardiotoxicity”, “alkaline phosphatase” for “serum LDH”
Type: toxicity, organism-based
Conditions: in vivo

Compound | Activity
COc1ccc(C(=O)CCN2CCN(c3ccc(F)cc3)CC2)cc1 | < 10%
COc1ccc(C(=O)CCN2CCN(c3ccc(Cl)cc3)CC2)cc1 | < 10%

Tested on: Trypanosoma cruzi
Assay: Antitrypanosomal activity against Trypanosoma cruzi MHOM/Pe/2011/Arequipa DTU 5 epimastigotes assessed as reduction in mitochondrial membrane potential at IC25 after 72 hrs by Rho123 staining based flow cytometry relative to control
Type: functional
Parameters: scale not given: the % may be the effect or the level left
Conditions: not given
In short: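 Arequipa epimastigotes were exposed at IC25 for 72 h, then labelled with Rhodamine 123 and analysed by flow cytometry. Result is % alteration in mitochondrial membrane potential versus untreated control.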

Compound | Activity
COc1ccc(C(=O)CCN2CCN(c3ccc(F)cc3)CC2)cc1 | 25.6%
COc1ccc(C(=O)CCN2CCN(c3ccc(Cl)cc3)CC2)cc1 | 27.4%

Tested on: Mus musculus
Assay: as §4, with “Hepatotoxicity” for “Cardiotoxicity”, “total bilirubin” for “serum LDH”, “[…],” for “100 mg/kg,”
Type: toxicity, organism-based
Conditions: in vivo
In short: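 Serum clinical chemistry in Arequipa-infected female BALB/c mice. Oral 20 mg·kg-1 per day for 5 days, started day 10 or day 75 pi. Samples taken at day 16 pi or day 81 pi, and on necropsy day. Markers: CK-MB and LDH (U/L), AST, ALT and alkaline phosphatase (U/L), total bilirubin. Results scored relative to infected untreated controls; uninfected reference n = 15.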

Compound | Activity
COc1ccc(C(=O)CCN2CCN(c3ccc(F)cc3)CC2)cc1 | < 10%
COc1ccc(C(=O)CCN2CCN(c3ccc(Cl)cc3)CC2)cc1 | < 10%

Tested on: Trypanosoma cruzi
Assay: Trypanocidal activity against Trypanosoma cruzi MHOM/Pe/2011/Arequipa DTU 5 epimastigotes after 48 hrs by resazurin dye based assay
Type: functional, organism-based
Conditions: MHOM/Pe/2011/Arequipa DTU 5, 48 h
In short: as §2

Compound | IC50
COc1ccc(C(=O)CCN2CCN(c3ccc(F)cc3)CC2)cc1 | 1.4 µM
COc1ccc(C(=O)CCN2CCN(c3ccc(Cl)cc3)CC2)cc1 | 9.5 µM

Tested on: Trypanosoma cruzi
Assay: Trypanocidal activity against Trypanosoma cruzi MHOM/Pe/2011/Arequipa DTU 5 amastigotes infected in African green monkey Vero cells assessed as reduction in infected cells after 72 hrs by Giemsa-staining based microscopic assay
Type: functional, organism-based
Conditions: MHOM/Pe/2011/Arequipa DTU 5, Vero
In short: as §1

Compound | IC50
COc1ccc(C(=O)CCN2CCN(c3ccc(F)cc3)CC2)cc1 | 1.9 µM
COc1ccc(C(=O)CCN2CCN(c3ccc(Cl)cc3)CC2)cc1 | 6.4 µM

Tested on: not listed separately
Assay: Selectivity index, ratio of IC50 for African green monkey Vero cells to IC50 for Trypanosoma cruzi IRHOD/CO/2008/SN3 DTU 1 amastigotes infected in African green monkey Vero cells
Type: toxicity
Conditions: read-out: Ratio IC50
In short: (§5)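 SI is Vero IC50 divided by the IC50 for the stated parasite form. For Vero cytotoxicity, cells were seeded at 1.25×10^4 mL^-1 with compounds at 1000–1 µM, incubated 48 h, then given resazurin for a further 24 h (72 h total), with absorbance read at 570/600 nm. Triplicate, four determinations.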

Compound | selectivity ratio
COc1ccc(C(=O)CCN2CCN(c3ccc(F)cc3)CC2)cc1 | 17.6
COc1ccc(C(=O)CCN2CCN(c3ccc(Cl)cc3)CC2)cc1 | 51.5

Tested on: Trypanosoma cruzi
Assay: Antitrypanosomal activity against Trypanosoma cruzi MHOM/Pe/2011/Arequipa DTU 5 trypamastigotes infected in Balb/c mouse assessed as reduction in Ig-G level in serum at 100 mg/kg, po once daily for 5 consecutive days starting from day 75 post infection measured on day 81 post infection by ELISA
Type: functional, organism-based
Conditions: not given

Compound | Activity
COc1ccc(C(=O)CCN2CCN(c3ccc(F)cc3)CC2)cc1 | inactive
COc1ccc(C(=O)CCN2CCN(c3ccc(Cl)cc3)CC2)cc1 | inactive

Tested on: not listed separately
Assay: Selectivity index, ratio of IC50 for African green monkey Vero cells to IC50 for Trypanosoma cruzi TINF/CH/1956/Tulahuen DTU 6 epimastigotes
Type: toxicity
Conditions: read-out: Ratio IC50
In short: as §5

Compound | selectivity ratio
COc1ccc(C(=O)CCN2CCN(c3ccc(F)cc3)CC2)cc1 | 30.2
COc1ccc(C(=O)CCN2CCN(c3ccc(Cl)cc3)CC2)cc1 | 40.9

Tested on: Trypanosoma cruzi
Assay: Trypanocidal activity against Trypanosoma cruzi MHOM/Pe/2011/Arequipa DTU 5 trypamastigotes derived from infected Balb/c albino mouse after 24 hrs by resazurin dye based assay
Type: functional, organism-based
Conditions: MHOM/Pe/2011/Arequipa DTU 5, 24 h
In short: (§6)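 Bloodstream trypomastigotes taken from mice at peak parasitaemia were seeded at 2×10^6 mL^-1 in RPMI with 10% FBS. Compounds were added at 50–0.2 µM and incubated 24 h at 37 °C, 5% CO2, then with resazurin for 4 h. SDS was added and absorbance read at 570/600 nm. IC50 was fitted; triplicate, four separate determinations.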

Compound | IC50
COc1ccc(C(=O)CCN2CCN(c3ccc(F)cc3)CC2)cc1 | 1.1 µM
COc1ccc(C(=O)CCN2CCN(c3ccc(Cl)cc3)CC2)cc1 | 3.4 µM

Target: Superoxide dismutase [Cu-Zn] (Homo sapiens, UniProt P00441)
Sequence (P00441 whole entry): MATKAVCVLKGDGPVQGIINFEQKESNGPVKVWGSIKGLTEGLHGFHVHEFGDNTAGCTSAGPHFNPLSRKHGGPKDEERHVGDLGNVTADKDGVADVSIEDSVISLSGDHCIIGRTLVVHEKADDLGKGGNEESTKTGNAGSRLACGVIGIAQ
Assay: Inhibition of human erythrocyte CuZn-SOD by UV-Visible spectrophotometric method
Conditions: not given
In short: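 SOD activity of parasite Fe-SOD and human CuZn-SOD was measured spectrophotometrically by the Beyer and Fridovich method, with compounds at 1–100 µM. Values are averages of three rate determinations; IC50 was obtained by linear regression and differences were tested by Newman-Keuls.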

Compound | IC50
COc1ccc(C(=O)CCN2CCN(c3ccc(F)cc3)CC2)cc1 | 146 µM
COc1ccc(C(=O)CCN2CCN(c3ccc(Cl)cc3)CC2)cc1 | 100 µM

Tested on: not listed separately
Assay: Selectivity index, ratio of IC50 for African green monkey Vero cells to IC50 for Trypanosoma cruzi MHOM/Pe/2011/Arequipa DTU 5 epimastigotes
Type: toxicity
Conditions: read-out: Ratio IC50
In short: as §5

Compound | selectivity ratio
COc1ccc(C(=O)CCN2CCN(c3ccc(F)cc3)CC2)cc1 | 40.2
COc1ccc(C(=O)CCN2CCN(c3ccc(Cl)cc3)CC2)cc1 | 31.5

Tested on: Trypanosoma cruzi
Assay: Trypanocidal activity against Trypanosoma cruzi TINF/CH/1956/Tulahuen DTU 6 trypamastigotes derived from infected Balb/c albino mouse after 24 hrs by resazurin dye based assay
Type: functional, organism-based
Conditions: TINF/CH/1956/Tulahuen DTU 6, 24 h
In short: as §6

Compound | IC50
COc1ccc(C(=O)CCN2CCN(c3ccc(F)cc3)CC2)cc1 | 1.2 µM
COc1ccc(C(=O)CCN2CCN(c3ccc(Cl)cc3)CC2)cc1 | 2.9 µM

Tested on: not listed separately
Assay: Selectivity index, ratio of IC50 for African green monkey Vero cells to IC50 for Trypanosoma cruzi MHOM/Pe/2011/Arequipa DTU 5 amastigotes infected in African green monkey Vero cells
Type: toxicity
Conditions: read-out: Ratio IC50
In short: as §5

Compound | selectivity ratio
COc1ccc(C(=O)CCN2CCN(c3ccc(F)cc3)CC2)cc1 | 88.7
COc1ccc(C(=O)CCN2CCN(c3ccc(Cl)cc3)CC2)cc1 | 82.4

Tested on: Trypanosoma cruzi
Assay: Trypanocidal activity against Trypanosoma cruzi TINF/CH/1956/Tulahuen DTU 6 amastigotes infected in African green monkey Vero cells after 72 hrs by Giemsa-staining based microscopic assay
Type: functional, organism-based
Conditions: TINF/CH/1956/Tulahuen DTU 6, Vero
In short: as §3

Compound | IC50
COc1ccc(C(=O)CCN2CCN(c3ccc(F)cc3)CC2)cc1 | 1.6 µM
COc1ccc(C(=O)CCN2CCN(c3ccc(Cl)cc3)CC2)cc1 | 3.8 µM

Tested on: not listed separately
Assay: Selectivity index, ratio of IC50 for African green monkey Vero cells to IC50 for Trypanosoma cruzi TINF/CH/1956/Tulahuen DTU 6 amastigotes infected in African green monkey Vero cells
Type: toxicity
Conditions: read-out: Ratio IC50
In short: as §5

Compound | selectivity ratio
COc1ccc(C(=O)CCN2CCN(c3ccc(F)cc3)CC2)cc1 | 34.6
COc1ccc(C(=O)CCN2CCN(c3ccc(Cl)cc3)CC2)cc1 | 78.7
